Results on 14 compounds are retold here after ChEMBL document CHEMBL1127454, “Differential inhibition of aminopeptidase A and aminopeptidase N by new beta-amino thiols” (J Med Chem, 1994).

Structures are written as SMILES.

The target of the first assay is T1, Aminopeptidase N (Sus scrofa, UniProt P15145).
T1 sequence (P15145 whole entry): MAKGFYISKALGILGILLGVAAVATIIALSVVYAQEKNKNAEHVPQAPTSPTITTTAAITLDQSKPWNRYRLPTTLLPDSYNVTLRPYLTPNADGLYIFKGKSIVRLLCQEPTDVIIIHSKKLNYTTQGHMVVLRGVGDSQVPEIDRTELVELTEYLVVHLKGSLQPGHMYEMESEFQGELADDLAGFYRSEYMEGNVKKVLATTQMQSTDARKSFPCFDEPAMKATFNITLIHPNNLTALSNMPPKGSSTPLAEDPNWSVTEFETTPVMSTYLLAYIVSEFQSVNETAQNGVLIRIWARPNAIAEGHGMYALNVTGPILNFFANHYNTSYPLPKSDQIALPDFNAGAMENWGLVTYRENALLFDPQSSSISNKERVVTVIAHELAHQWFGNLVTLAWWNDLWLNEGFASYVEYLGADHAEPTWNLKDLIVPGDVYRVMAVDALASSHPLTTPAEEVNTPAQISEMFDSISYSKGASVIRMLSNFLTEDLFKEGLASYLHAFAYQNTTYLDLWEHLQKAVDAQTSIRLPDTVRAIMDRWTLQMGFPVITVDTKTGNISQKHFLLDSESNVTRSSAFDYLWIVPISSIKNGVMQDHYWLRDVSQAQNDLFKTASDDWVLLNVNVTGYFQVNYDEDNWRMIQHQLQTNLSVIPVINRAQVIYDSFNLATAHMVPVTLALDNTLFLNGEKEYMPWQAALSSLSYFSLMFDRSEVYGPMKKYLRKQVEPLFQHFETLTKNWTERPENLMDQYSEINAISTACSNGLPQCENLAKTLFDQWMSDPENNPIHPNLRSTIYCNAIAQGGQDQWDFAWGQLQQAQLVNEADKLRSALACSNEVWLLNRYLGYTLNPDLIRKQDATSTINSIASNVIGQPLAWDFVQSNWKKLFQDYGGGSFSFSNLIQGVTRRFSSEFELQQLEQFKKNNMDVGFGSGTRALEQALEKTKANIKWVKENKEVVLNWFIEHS
The experiment in a line: Inhibitory potency was measured on aminopeptidase N (APN). The procedure, abridged:
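APN preincubated 15 min at 25 °C with varied inhibitor levels in 50 mM Tris-HCl pH 7.4. […] Reaction run 15 min, stopped with HCl. Released [3H]Tyr separated on polystyrene beads and counted by liquid scintillation. Thiols dissolved with DTT (100 equiv). Ki derived from IC50 via Cheng-Prusoff, competitive inhibition assumed. Three experiments, triplicate.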
`NC(CS)CCCCC(=O)O` (centres undefined): affinity was put at a Ki of 280 nM.
As to `N[C@H](CS)CCS(=O)(=O)O`, the Ki (in general, the dissociation constant of the complex between target and ligand, obtained from inhibition or displacement) stood at 25000 nM. Against the preceding compound, the Ki is about 89-fold higher.
Same read-out and setting: for `N[C@H](CS)CCCC(=O)O` the value was 330 nM.
In turn, `N[C@H](CS)CCCS` registered a Ki of 32 nM.
In turn, `N[C@@H](CS)CCCC(=O)O` returned a Ki of 15500 nM.
`NC(CS)CCC(C(=O)O)C(=O)O` (centres undefined) gave a Ki of 600 nM.
The same measure, in the same setting: next, `NC(CS)CCCP(=O)(O)O` (centres undefined): 3700 nM; `NC(CS)CC(C(=O)O)C(=O)O` (centres undefined): 4500 nM.
`CC(C[C@H](N)CS)C(=O)O` (some centres undefined): the Ki came to 4000 nM.
`CC(CC(N)CS)C(=O)O` (centres undefined) registered a Ki of 2800 nM.
`N[C@H](CS)CCCC(=O)NO` registered a Ki of 37 nM.
The compound `N[C@H](CS)CCCS(=O)(=O)O` showed a Ki of 1900 nM.
`NC(CS)CCP(=O)(O)O` (centres undefined) showed an inhibitory constant (Ki) of 12000 nM.

A further assay concerns the target Glutamyl aminopeptidase (Oryctolagus cuniculus). The experiment in a line: Inhibition of aminopeptidase A (APA).
Consider `N[C@H](CS)CCC(=O)O`, for which the Ki worked out at 140 nM.
